Drawing on ChEMBL document CHEMBL4673343, “Lythrum salicaria Ellagitannins Stimulate IPEC-J2 Cells Monolayer Formation and Inhibit Enteropathogenic Escherichia coli Growth and Adhesion” (J Nat Prod, 2020), this text covers Activity for three molecules.

In assay [1] the test system is IPEC-J2. Briefly: Induction of claudin-4 protein expression in porcine IPEC-J2 cells at 20 uM after 6 days by Western blot analysis. The assay is classed as functional, cell-based. Particulars: Sus scrofa domesticus, time 6.0 day. A digest of the protocol:
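Inserts were treated apically with 20 μM from day 7, with medium renewed at day 10. At day 13 cells were lysed and protein equalized by BCA, then run on SDS–PAGE and transferred to nitrocellulose. Blots were probed with mouse anti-claudin 4 and an HRP secondary and detected by ECL. Band intensity was normalized to β-actin and expressed as fold over PBS control.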
Background: Immunoblotting shows a protein as a band on a membrane.

The test system of assay [2] is IPEC-J2. The experiment in a line: Induction of porcine IPEC-J2 cells monolayer development assessed as increase in transepithelial electrical resistance at 20 uM after 6 days by voltammetric method. The assay is classed as functional, cell-based. Conditions: Sus scrofa domesticus, time 6.0 day. A digest of the protocol:
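IPEC-J2 cells were seeded at 5 × 10^5/insert (0.4 μm PET) and cultured until TEER exceeded 1 kΩ cm2 (day 7). Apical medium was then replaced with 20 μM compound or PBS and renewed at day 10, with basolateral medium changed in parallel. TEER was read with an EVOM2 chopstick electrode at days 10 and 13. Mann–Whitney test versus PBS.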

Calls of active or inactive are those of the source. The calls are words filed in the database; no cut-off is given here.

Turning to `O=C(O[C@@H]1COC(=O)c2cc(O)c(O)c(O)c2-c2c(cc(O)c(O)c2O)C(=O)O[C@H]1[C@@H]1OC(=O)c2cc(O)c(O)c(O)c2-c2c(O)c(O)c(O)c3c2C(=O)O[C@H]1[C@@H]3O)c1cc(O)c(O)c(O)c1Oc1cc2c(c(O)c1O)-c1c(cc(O)c(O)c1O)C(=O)OC[C@H]1OC(=O)c3cc(O)c(O)c(O)c3-c3c(O)c(O)c(O)c4c3C(=O)O[C@H]([C@H]3OC(=O)c5c-4c(O)c(O)c(O)c5[C@@H]3O)[C@@H]1OC2=O`, the outcome in assay [1] and in assay [2] was Active. As for `O=C(O[C@@H]1COC(=O)c2cc(O)c(O)c(O)c2-c2c(cc(O)c(O)c2O)C(=O)O[C@H]1[C@@H]1OC(=O)c2cc(O)c(O)c(O)c2-c2c(O)c(O)c(O)c3c2C(=O)O[C@H]1[C@H]3O)c1cc(O)c(O)c(O)c1Oc1cc2c(c(O)c1O)-c1c(cc(O)c(O)c1O)C(=O)OC[C@H]1OC(=O)c3cc(O)c(O)c(O)c3-c3c(O)c(O)c(O)c4c3C(=O)O[C@H]([C@H]3OC(=O)c5c-4c(O)c(O)c(O)c5[C@@H]3O)[C@@H]1OC2=O`, the result in assay [1] and in assay [2] was Active. With `O=C1OC[C@H]2OC(=O)c3cc(O)c(O)c(O)c3-c3c(O)c(O)c(O)c4c3C(=O)O[C@H]([C@H]3OC(=O)c5c-4c(O)c(O)c(O)c5[C@@H]3O)[C@@H]2OC(=O)c2cc(O)c(O)c(O)c2-c2c1cc(O)c(O)c2O`, the result in assay [2] was Active.
